# Measured values: article PMC10363772 (RSC Advances, 2023)
# Columns and labels:
# [1] = Solubility studies of nano-curcumin in water; type: physicochemical; conditions: deionized water
# How it was run: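 Each test sample was stirred in 30 mL deionized water at room temperature for 24 h to make a saturated solution. Undissolved particles were removed by centrifugation, and the liquid was filtered through a PTFE membrane. The filtrate was diluted with an equal volume of deionized water, and dissolved curcumin was quantified by UV/Vis absorbance at 422 nm.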
# [2] = DPPH free radical scavenging assay; conditions: at 75 μg mL^−1
# How it was run: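 Test samples were mixed with 3.0 mL of 0.1 mM DPPH in methanol, shaken vigorously, and held 30 min at room temperature in the dark. Absorbance was read at 515 nm and % scavenging calculated. BHT was the positive control and methanol the negative control.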
# [3] = test system: rat intestinal α-glucosidase; assay: α-Glucosidase inhibition assay; type: biochemical; conditions: for α-glucosidase inhibition: at 100 μg mL^−1
# β-glucosidase = assay: β-Glucosidase inhibition assay; type: biochemical; conditions: for β-glucosidase inhibition: at 100 μg mL^−1
# α-amylase = target: T1, α-amylase (Sus scrofa, UniProt P00690); assay: α-Amylase inhibitory assay; type: biochemical; conditions: at 100 μg mL^−1
# T1 sequence (P00690 16-511): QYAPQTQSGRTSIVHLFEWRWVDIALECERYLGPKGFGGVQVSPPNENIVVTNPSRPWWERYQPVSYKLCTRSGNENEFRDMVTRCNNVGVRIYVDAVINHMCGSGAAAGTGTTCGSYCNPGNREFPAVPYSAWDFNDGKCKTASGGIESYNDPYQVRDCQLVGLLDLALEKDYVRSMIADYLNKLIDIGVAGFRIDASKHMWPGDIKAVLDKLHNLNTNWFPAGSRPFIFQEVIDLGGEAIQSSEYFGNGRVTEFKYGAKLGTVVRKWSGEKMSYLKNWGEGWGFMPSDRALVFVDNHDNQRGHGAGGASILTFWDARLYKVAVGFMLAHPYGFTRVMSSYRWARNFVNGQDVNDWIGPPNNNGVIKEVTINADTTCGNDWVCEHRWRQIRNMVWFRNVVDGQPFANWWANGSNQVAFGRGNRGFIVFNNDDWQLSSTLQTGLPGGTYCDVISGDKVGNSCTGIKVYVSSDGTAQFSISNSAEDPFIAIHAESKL
solubility at 24 h [1],"solubility thermodynamic at 24 h ([1]; water, thermodynamic from solid)",α-glucosidase inhibition [3],"IC50, mean ± SD, β-Glucosidase (β-glucosidase)",β-glucosidase inhibition (β-glucosidase),α-amylase inhibition (α-amylase),"IC50, mean ± SD, α-Glucosidase [3]",SMILES,DPPH free radical scavenging activity [2]
0.98 µg/mL,2.68 µM,47.87 ± 0.31%,51.92 ± 0.14 µg/mL,50.38 ± 0.11%,–,–,"COc1cc(/C=C/C(=O)CC(=O)/C=C/c2ccc(O)c(OC)c2)ccc1O [Curcumin, diferuloylmethane]",45.63 ± 0.78%
–,–,66.04 ± 0.18%,45.55 ± 0.21 µg/mL,66.05 ± 0.47%,68.74 ± 0.28%,45.76 ± 0.13 µg/mL,"C[C@H]1O[C@H](O[C@H]2[C@H](O)[C@@H](O)[C@@H](O[C@H]3[C@H](O)[C@@H](O)C(O)O[C@@H]3CO)O[C@@H]2CO)[C@H](O)[C@@H](O)[C@@H]1N[C@H]1C=C(CO)[C@@H](O)[C@H](O)[C@H]1O (stereo partly drawn) [Acarbose, acarbose]",–
–,–,–,–,–,–,–,"Cc1cc(C(C)(C)C)c(O)c(C(C)(C)C)c1 [BHT, Butylated hydroxytoluene]",50.48 ± 1.11%
